In brackets after ≈: the same amount, converted by molar mass.
Legend:
[1] = Cytotoxicity against BAEC after 2 days by MTT assay; format: cell-based, Bos taurus
Summary of the method: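 BAE cells (primary bovine aortic endothelium, collagenase-isolated; grown in DMEM/20% FBS), 8·10³ per well, exposed to serial dilutions for 2 days at 37 °C, 5% CO₂. MTT (5 mg/mL in PBS) then added for a further 2 h at 37 °C. Formazan dissolved in DMSO and read spectrophotometrically. IC50 = concentration inhibiting growth by 50%; ">" means not reached at the top concentration tested.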

[2] = Effect on tube formation of BAEC assessed as sprouting inhibition after 48 hrs; format: functional, Bos taurus
Summary of the method: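 BAE cells coated onto Cytodex 3 microcarrier beads over 48 h at 37 °C, 5% CO₂. Beads (250/mL) seeded onto Matrigel in wells containing compound; medium added after 30 min. After 48 h, sprout extent and length scored by microscopy against untreated wells. MIC = lowest concentration with no tube formation; ">" means not reached at the top concentration tested.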

[3] = Ratio of MIC for BAEC sprouting to IC50 for BAEC; format: functional, Bos taurus
[4] = Bos taurus, 48 h, read-out: MIC

| SMILES | IC50 ([1]; Bos taurus, BAEC, 48 h) [µM] | MIC [2, 4] [µM] | Ratio [3] | IC50 ([1]; baec) [µM] | MIC [2] [µM] |
| --- | --- | --- | --- | --- | --- |
| COC(=O)/C(=C/c1cc(Br)c(OC)c(Br)c1OCc1ccccc1)NC(=O)c1ccccc1 | > 17 | > 35 |  |  |  |
| COc1c(Br)cc(/C=C2\N=C(c3ccccc3)OC2=O)c(OC(=O)c2ccccc2)c1Br | > 18 | 27 (≈ 15 µg/mL) |  |  |  |
| OCc1cc(Br)cc(Br)c1O | > 35 | 71 (≈ 20 µg/mL) |  |  |  |
| COc1c(Br)cc(C=O)c(OC(C)=O)c1Br | 23 | 33 (≈ 11.6 µg/mL) | 0.7 |  |  |
| COc1c(Br)cc(C=O)c(OCc2ccccc2)c1Br | > 12.5 | > 12.5 |  |  |  |
| COc1c(Br)cc(CO)c(OCCO)c1Br | > 28 | 28 (≈ 9.97 µg/mL) |  |  |  |
| COC(=O)COc1c(C=O)cc(Br)c(OC)c1Br | 151 | 52 (≈ 19.9 µg/mL) | 3 |  |  |
| COc1c(Br)cc(CO)c(OCc2ccccc2)c1Br | > 12 | > 12 |  |  |  |
| COC(=O)COc1c(CO)cc(Br)c(OC)c1Br | > 26 | > 26 |  |  |  |
| COc1c(Br)cc2c(c1Br)OCC(O)OC2 (centres undefined) | > 28 | > 28 |  |  |  |
| COc1c(Br)cc(C=O)c(OCc2cc(N(C)C)ccc2Br)c1Br | > 19 | > 38 |  |  |  |
| COC(=O)/C=C/c1cc(Br)c(OC)c(Br)c1O | > 14 | > 14 |  |  |  |
| O=C1C=CC(Br)=C[C@]12CO2 | > 25 | 25 (≈ 5.03 µg/mL) |  |  |  |
| COC1=C(Br)C(=O)[C@]2(C=C1)CO2 | 11 | 3 (≈ 0.693 µg/mL) | 4 |  |  |
| COc1c(Br)cc(C=O)c(O)c1Br | 806 | > 16 |  |  |  |
| O=Cc1cc(Br)cc(Br)c1O | 36 | 71 (≈ 19.9 µg/mL) | 0.5 |  |  |

| SMILES | IC50 ([1]; Bos taurus, BAEC, 48 h) [µM] | MIC [2, 4] [µM] | Ratio [3] | IC50 ([1]; baec) [µM] | MIC [2] [µM] |
| --- | --- | --- | --- | --- | --- |
| COc1c(Br)cc(CO)c(O)c1Br | > 16 | > 16 |  |  |  |
| COc1c(Br)cc(/C=C2\N=C(c3ccccc3)OC2=O)c(OC(=O)c2ccc(N(C)C)cc2)c1Br | 83 | > 17 |  |  |  |
| COC1=CC(=O)[C@]2(C=C1Br)CO2 | > 22 | > 22 |  |  |  |
| COc1ccc(C=O)c(O)c1 | > 33 | > 33 |  |  |  |
| COc1c(Br)cc(C=O)c(OC(=O)c2ccc(N(C)C)cc2)c1Br | > 22 | > 44 |  |  |  |
| O=C1C(Br)=CC(Br)=C[C@]12CO2 | 12 | 2 (≈ 0.56 µg/mL) | 6 |  |  |
| COC(=O)CCc1cc(Br)c(OC)c(Br)c1O | 136 | > 27 |  |  |  |
| COc1c(Br)cc(/C=C2\N=C(c3ccccc3)OC2=O)c(OCc2ccccc2)c1Br | 921 | 1 (≈ 0.543 µg/mL) | 921 |  |  |
| COc1c(Br)cc(/C=C2\N=C(c3ccccc3)OC2=O)c(O)c1Br | > 22 | > 22 |  |  |  |
| COc1c(Br)cc(/C=C2\N=C(c3ccccc3)OC2=O)c(OCc2cc(N(C)C)ccc2Br)c1Br [listing 1 of 2 here] |  |  |  | > 15 | >30 |
| COc1c(Br)cc(/C=C2\N=C(c3ccccc3)OC2=O)c(OCc2cc(N(C)C)ccc2Br)c1Br [listing 2 of 2 here] |  | > 28 |  | 71 |  |
| O=C1C2(Br)C=C(Br)C([C@H]3[C@]2(Br)C=C(Br)C(=O)[C@]32CO2)[C@@]12CO2 (some centres undefined) | 4 | 2 (≈ 1.12 µg/mL) | 2 |  |  |
| COC1=CC(=O)[C@]2(C=C1)CO2 | 33 | 33 (≈ 5.02 µg/mL) | 1 |  |  |
| COC1=C(Br)C(=O)[C@]2(C=C1Br)CO2 | 161 | 3 (≈ 0.93 µg/mL) | 54 |  |  |
| COC1=C(Br)C(=O)[C@@]2(CO2)C(OC)=C1Br | > 15 | 15 (≈ 5.1 µg/mL) |  |  |  |
| COC1=C(Br)[C@H](O)[C@](O)(CC#N)C=C1Br (single isomer, unassigned) | 29 | 2 (≈ 0.678 µg/mL) | 14 |  |  |

Source: ChEMBL document CHEMBL1143700, “Antiangiogenic versus cytotoxic activity in analogues of aeroplysinin-1” (Bioorg Med Chem, 2007)
